Published values of several laboratories.
Each line is one published result; the experiments were not run side by side.
CDK9: Cyclin-dependent kinase 9 (CDK9, Homo sapiens, UniProt P50750)
CDK1: Cyclin-dependent kinase 1 (CDK1, Homo sapiens, UniProt P06493)

CN1C(=O)CCC(N2C(=O)c3cc4c(cc3C2=O)CN(CCCCCCCC(=O)N2CCC(C(=O)Nc3ncc(SCc5ncc(C(C)(C)C)o5)s3)CC2)C4)C1=O (stereo not shown)
inhibition (CDK9; protein level, degrader, western blot; TC-71; 25 nM): 5.1%

C[C@H]1CN(CC2CCN(c3ccc(C4CCC(=O)NC4=O)cc3F)CC2)CC[C@H]1NS(=O)(=O)c1ccc(Nc2ncc(C(F)(F)F)c(N3CCC[C@](C)(O)C3)n2)c(F)c1 (stereo partly shown)
Dmax (CDK1; protein level, degrader, western blot; TOV21G): 40%

Cc1cc(O)c(-c2ccc([C@@H](C)CN(C)C)cc2)c2c1[nH]c(=O)c1sccc12
inhibition (Dual specificity mitogen-activated protein kinase kinase 7 (MAP2K7, Homo sapiens, UniProt O14733); enzyme activity, inhibitor; 0.1 µM): 4.47%

C#Cc1cc(-c2cc(Nc3nc(N[C@@H](C)c4ccc(F)cn4)ncc3Cl)n[nH]2)ccc1C=O
inhibition (Phosphorylase b kinase gamma catalytic chain, skeletal muscle/heart isoform (PHKG1, Homo sapiens, UniProt Q16816); enzyme activity, inhibitor; 0.2 µM): 80.2%

CC(C)(C)c1cnc(CSc2cnc(NC(=O)C3CCN(C(=O)CCCCCCN4Cc5cc6c(cc5C4)C(=O)N(C4CCC(=O)NC4=O)C6=O)CC3)s2)o1 (stereo not shown)
inhibition (CDK9; protein level, degrader, western blot; TC-71; 25 nM): 95.8%

C[C@]1(O)CCCN(c2nc(Nc3ccc(S(=O)(=O)N[C@H]4CC[C@H](CN5CCN(c6ccc(C7CCC(=O)NC7=O)cc6F)CC5)CC4)cc3F)ncc2C(F)(F)F)C1 (stereo partly shown)
Dmax (CDK1; protein level, degrader, western blot; TOV21G): 82%

CC(C)(C)c1cnc(CSc2cnc(NC(=O)C3CCN(C(=O)CCCCCCCCCN4Cc5cc6c(cc5C4)C(=O)N(C4CCC(=O)NC4=O)C6=O)CC3)s2)o1 (stereo not shown)
inhibition (CDK9; protein level, degrader, western blot; TC-71; 25 nM): 91.8%

C1=C/COCc2cc(ccc2OCCN2CCCC2)Nc2nccc(n2)-c2cccc(c2)COC/1
remaining binding (Tyrosine-protein kinase Mer (MERTK, Homo sapiens, UniProt Q12866); binding; 0.1 µM): 80%

CCCCC(=O)Nc1ccc(-c2ccc3ncn(CCC)c(=O)c3c2)cn1
remaining binding (Ankyrin repeat and protein kinase domain-containing protein 1 (ANKK1, Homo sapiens, UniProt Q8NFD2); binding, competition with immobilised ligand; 0.5 µM): 100%

NC/C(=C\F)COc1cccc(Cn2c(=S)[nH]c(=O)c3[nH]cnc32)c1
remaining activity (Myeloperoxidase (Mus musculus, UniProt P11247); enzyme activity, inhibitor; 0.25 µM): 9.08%

C[C@]1(O)CCCN(c2nc(Nc3ccc(S(=O)(=O)N[C@H]4CC[C@H](CN5CCN(c6ccc(C7CCC(=O)NC7=O)c(F)c6)CC5)CC4)cc3F)ncc2C(F)(F)F)C1 (stereo partly shown)
Dmax (CDK1; protein level, degrader, western blot; TOV21G): 73%

Cc1cc2c(C(N)=O)c(N)n(-c3c(C)ccc(O)c3C)c2nc1C
inhibition (Proto-oncogene tyrosine-protein kinase Src (SRC, Homo sapiens, UniProt P12931); enzyme activity, inhibitor, TR-FRET; 10 µM): 101%

COc1ccc2oc(-c3ccc4nc(N)oc4c3)c/c(=N\c3ccccc3NC(=O)CCN)c2c1
remaining signal (Proto-oncogene tyrosine-protein kinase Src (SRC, Homo sapiens, UniProt P12931, T341M); cell-free assay; 1 µM): 90%
